Assay outcomes deposited in PubChem BioAssay by several laboratories.
Compounds with a hit are over-represented: about 5.1% of the library has one in this group of screens.
APP 5'UTR act – APP 5'UTR luciferase reporter activation | AID 1276 | SH-SY5Y APP 5'UTR luciferase reporter, luminescence; zero percent = DMSO vehicle wells | hit rate 1% among 190,000 | activation, % at 2 µM;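 active = activation above a set limit, based on mean plus 3 SD of controls, cut at about 140% in these data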
STAT3 blocker – inhibitors of IL-6 induced STAT3 signaling | U3A cells, IL-6 STAT3-luciferase reporter, luminescence; host cell line lacks STAT1 | hit rate 0.89% among 190,000 | inhibition, % at 5.5 µM | AID 862;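 active = inhibition above the mean inhibition across all screened compounds plus 3 SD, cut at about 44% in these data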;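 note: 0% = DMSO only wells and 100% = 100 µM nifuroxazide control wells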
STAT1 act-1 – increases IFN-gamma driven STAT1 reporter signal; NIH 3T3 STAT1-luciferase reporter, luminescence; 100% = IFN-gamma alone, no compound; activation (% of control), % at 5.5 µM; hit rate 2.6% among 200,000;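 active = activation above the screen-wide mean activation plus 3 SD, cut at about 130% in these data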;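 note: raw ratio to IFN-gamma control signal so 100% means no change and 0% no light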
NF-kB expr up – NF-kB expression increase, human neuronal cells; NF-kB reporter expression; stronger effect = higher value; fold change at 12.5 µM; hit rate 1.6% among 190,000; in the data active = fold change above about 3.3
STAT3 act-1 – increases IL-6 driven STAT3 reporter signal | U3A cells, IL-6 STAT3-luciferase reporter, luminescence; 100% = signal with IL-6 EC80 alone | activation (% of control), % at 5.6 µM | hit rate 0.91% among 190,000 | AID 871;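 active = activation above the screen-wide mean of compound activation plus 3 SD, cut at about 130% in these data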;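 note: 0% = background luminescence of wells with medium and substrate only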
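Test system: human U3A cells carrying STAT3-luciferase construct; control set: IL-6-only wells as 100% reference; timing: compound pre-incubation 1 h before IL-6, then 6 h stimulation at 37 °C; also added: IL-6 stimulus at 33 ng/mL final; evaluation: % activation versus median of IL-6-stimulated wells; detection: reporter luminescence signal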
STAT1 blocker – STAT1 signaling inhibition | NIH 3T3 STAT1-luciferase reporter, IFN-gamma, luminescence | inhibition, % at 5.5 µM | hit rate 0.35% among 200,000 | AID 920;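 active = inhibition above a set limit, the mean inhibition across all tested compounds plus 3 SD, cut at about 34% in these data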;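 note: 0% = IFN-gamma with DMSO and 100% = IFN-gamma with 300 µM nifuroxazide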
STAT3 act-2 – STAT3 activation, confirmation assay; shares compounds with STAT3 act-1; U3A STAT3-luciferase reporter, IL-6 potentiation, luminescence; U3A cells lack STAT1; 100 means same as IL-6 alone; potentiation (% of control), % at 5.7 µM; hit rate 64% among 1,200;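 active = percent activation of the STAT3 luciferase reporter above a set limit taken from the earlier primary screen, cut at about 130% in these data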;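 note: 0% = background signal of medium plus substrate and 100% = median of IL-6 with DMSO wells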
NFkB act STAT3ct – NF-kappaB activation in STAT3 activator counter-screen. hit rate 11% among 1,200. activation (% of control), % at 5.7 µM. human cells, NF-kappaB reporter activation. shares compounds with STAT3 act-1; in the data active = activation above about 120%;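 note: reporter induced by TNF-alpha stimulation; 100% = median of stimulated DMSO wells and 0% = no signal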
STAT1 act-2 – counter-screen for STAT3 activators: STAT1 activation; shares compounds with STAT3 act-1; AID 1318; hit rate 13% among 1,200; activation (% of control), % at 5.7 µM; NIH 3T3 STAT1-luciferase reporter, IFN-gamma, luminescence;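 active = activation above the solvent-only control well mean plus 3 SD, set per screening run, cut at about 120% in these data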;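 note: 100% = IFN-gamma with DMSO median signal so 100% means no change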
* hit, by the source's call; . = no result given.

SMILES | APP 5'UTR act | STAT3 blocker | STAT1 act-1 | NF-kB expr up | STAT3 act-1 | STAT1 blocker | STAT3 act-2 | NFkB act STAT3ct | STAT1 act-2
N#CC1=C(N)Oc2n[nH]c(-c3cccs3)c2C1c1cccs1 (stereo unspecified) | -2.3 | -89.4 | 77.7 | 0.84 | 176.4* | 24.3 | 114.2 | 116.4 | 71.7
Cc1cccc(-n2ncc(C#N)c2N)c1 | 7.3 | 2.4 | 105.4 | 1.05 | 101.3 | -5.9 | . | . | .
O=C(c1cc2ccccc2oc1=O)N1CCN(Cc2ccc3c(c2)OCO3)CC1 | 11.9 | 10.6 | 102.9 | 1.55 | 95.9 | -3.2 | . | . | .
Cc1ccc(OCCC(=O)OCC(=O)Nc2cc(S(=O)(=O)N(C)C)ccc2C)cc1 | -9.1 | -3.1 | 102.0 | 1.06 | 103.7 | -3.6 | . | . | .
O=[N+]([O-])c1ccccc1C1Nc2cccc3cccc(c23)N1 | -14.2 | -32.8 | 90.2 | 1.09 | 137.6* | 10.9 | 121.7 | 121.7* | 99.0
CCOC(=O)c1ccc(NC2=CC(=O)C(=O)c3ccccc32)cc1 | -7.0 | -46.2 | 99.8 | 2.27 | 144.5* | 0.2 | 128.3 | 106.8 | 102.1
Cn1nc(-c2ccc(Cl)cc2)c2cc(C(=O)N3CCN(c4ccccc4)CC3)sc21 | 10.1 | -42.0 | 92.9 | 0.74 | 138.3* | 7.9 | 142.8* | 104.6 | 101.9
COc1ccc(NC(=S)NC(=O)CC(C)C)c(OC)c1 | 5.6 | -7.8 | 112.1 | 1.42 | 110.7 | -16.8 | . | . | .
Cc1cccc(OCCNC(=O)c2cncc(Br)c2)c1 | -2.0 | -7.3 | 101.3 | 1.16 | 106.5 | -1.5 | . | . | .
COc1ccc(Cc2nnc(NC(=O)c3cccs3)s2)cc1OC | -3.7 | -3.3 | 106.7 | 0.98 | 109.7 | -7.6 | . | . | .
O=C(N/N=C/c1ccc(OCC(=O)N2CCCCC2)cc1)c1ccccc1O | 3.3 | -39.3 | 91.3 | 1.18 | 141.4* | 9.6 | 145.7* | 104.2 | 113.9
O=C(Nc1ccc2c3c(cccc13)CC2)c1ccco1 | 11.3 | 6.4 | 110.8 | 1.6 | 98.8 | -11.9 | . | . | .
Cc1ccn2c(NC(=O)C(C)(C)Oc3ccc(Cl)cc3)c(-c3cccs3)nc2c1 | 1.4 | -6.2 | 103.3 | 0.5 | 101.4 | -3.6 | . | . | .
Nc1nc(Cl)nc2c1ncn2[C@@H]1O[C@H](CO)[C@@H](O)[C@H]1O | 1.0 | 3.0 | 87.7 | 1.33 | 99.4 | 13.6 | . | . | .
Oc1ccc(N2CCN(c3ncnc4sc(-c5ccccc5)cc34)CC2)cc1 | 16.4 | -71.5 | 107.3 | 1.74 | 159.1* | -7.0 | 121.6 | 91.7 | 97.1
CCCCN1C(=O)Nc2ccccc2S1(=O)=O | -8.2 | 24.9 | 95.3 | 1.01 | 78.7 | 5.1 | . | . | .
Fc1cccc2sc(Nc3nc4ccccc4s3)nc12 | 96.2 | -91.5 | 121.3 | 1.25 | 177.3* | -23.9 | 209.5* | 129.4* | 156.5*
CCOc1ccccc1NC(=O)c1nc(-c2ccccc2)oc1C | 18.0 | -35.2 | 107.3 | 1.36 | 141.5* | -10.1 | 122.8 | 104.2 | 104.5
CN(Cc1ccccc1)Cc1c[nH]c2ccccc12 | 5.3 | -64.5 | 101.8 | 1.13 | 158.2* | -2.0 | 141.2* | 102.4 | 94.9
COc1ccc(OCCC(=O)NCCN2CCOCC2)cc1 | 8.0 | 3.9 | 98.8 | 1.09 | 100.6 | -0.1 | . | . | .
O=C(CCc1nnc(CCCCc2ccccc2)o1)NCCN1CCCCC1=O | 3.2 | -3.1 | 97.0 | 1.26 | 104.7 | 1.4 | . | . | .
O=C(COC(=O)/C=C/c1ccc(Br)o1)NCCCN1CCCC1=O | -5.0 | 4.7 | 103.1 | 1.12 | 100.2 | -1.5 | . | . | .
CCOC(=O)Cc1cc(-c2ccccc2)nc2ccc3ccccc3c12 | 7.8 | -39.2 | 104.9 | 0.9 | 136.0* | -5.5 | 124.3 | 114.4 | 105.1
COc1ccc([N+](=O)[O-])cc1NC(=O)c1cn(-c2ccc(Cl)cc2)c(=O)c2ccccc12 | -4.4 | 2.3 | 107.4 | 0.76 | 98.0 | -8.3 | . | . | .
CCOC(=O)CNC(=O)CSc1ncnc2c1nnn2-c1ccc(F)cc1 | -5.0 | 9.5 | 96.7 | 1.67 | 96.0 | 3.5 | . | . | .
SMILES | APP 5'UTR act | STAT3 blocker | STAT1 act-1 | NF-kB expr up | STAT3 act-1 | STAT1 blocker | STAT3 act-2 | NFkB act STAT3ct | STAT1 act-2
Cc1ccc(/C=N/NC(=O)Cc2c[nH]c3ccccc23)c(C)c1 | 9.4 | -40.9 | 99.1 | 1 | 141.8* | 0.9 | 129.6 | 100.8 | 90.8
CN(C)c1ccc(P(=O)(Nc2ccccc2)N2CCOCC2)c(NC(=O)c2cccs2)c1 (stereo unspecified) | 14.0 | -42.9 | 102.2 | 1 | 135.8* | -2.5 | 140.0* | 99.8 | 103.0
CCN(CC1COc2ccccc2O1)C(=S)NC1CC2CCC1C2 (stereo unspecified) | -1.9 | 3.2 | 97.6 | . | 102.6 | 3.0 | . | . | .
FC(F)(F)c1ccc(C2Nc3cccc4cccc(c34)N2)cc1 | -5.2 | -46.4 | 87.2 | 1.35 | 142.5* | 14.1 | 160.4* | 117.0 | 89.5
CCCCNc1ncnc2c1cnn2-c1ccc(C)cc1C | -6.3 | -7.3 | 109.7 | 1.1 | 106.1 | -9.4 | . | . | .
Cc1c(C(=O)Nc2nc3ccccc3[nH]2)oc2c(Cl)cccc12 | 47.1 | -45.6 | 105.3 | 1.66 | 143.4* | -5.8 | 177.8* | 120.9* | 122.1*
COC(=O)c1c(NC(=O)CN2CCN(c3ccccc3OC)CC2)c2cc(C)ccc2n1C | -2.5 | -42.0 | 101.5 | 0.98 | 142.7* | -1.7 | 134.9* | 107.4 | 100.4
Fc1ccc2nc(Nc3nc4c(F)cccc4s3)sc2c1 | 19.5 | -54.4 | 115.8 | 1.27 | 140.0* | -17.4 | 168.7* | 119.8 | 130.1*
Oc1ccccc1-c1cc(-c2cccc(F)c2)n[nH]1 | 202.0* | -50.8 | 109.3 | 9.9* | 145.4* | -10.1 | 154.9* | 139.7* | 110.7
O=C(CCS(=O)(=O)c1ccc(Cl)cc1)NCCc1c[nH]c2ccccc12 | 1.6 | -27.7 | 96.5 | 0.93 | 125.0 | 3.0 | . | . | .
c1ccc2c(c1)CCCN2Cc1nnc2n1CCCCC2 | 23.1 | -45.2 | 103.1 | 1.42 | 140.2* | -3.4 | 120.0 | 100.0 | 98.4
O=c1c2c(nc3nc(NCc4ccccc4Cl)[nH]n13)CCC2 | 12.9 | 9.8 | 101.6 | 0.98 | 98.0 | -2.1 | . | . | .
O=C(c1cccnc1)N1CCc2ccccc21 | 8.4 | -65.9 | 101.2 | 0.92 | 158.8* | -1.3 | 139.8* | 101.5 | 94.6
COc1cc(NS(=O)(=O)c2ccc(N/C=C(\C=O)c3nc4ccccc4o3)cc2)nc(OC)n1 | 4.0 | -53.9 | 93.4 | 1.01 | 147.2* | 7.3 | 135.5* | 103.6 | 95.2
